One substance from PMC8959088 (Journal of the American Chemical Society, 2022) can be followed below.

Some results are limits rather than exact numbers.

In general, Ki refers to the dissociation constant of the complex between target and ligand, obtained from inhibition or displacement.

The assay concerns the target KIX domain of p300/CBP (KIX–MLL interaction) (Mus musculus, UniProt P45481). Kind of assay: competition fluorescence polarization assay, inhibition of KIX–MLL interaction. Type of assay: binding. The procedure, abridged: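 Competition fluorescence polarization format: test peptidomimetic competes with fluorescently labeled MLL peptide for KIX, and Ki is derived from the competition data.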
Background: In fluorescence polarisation assays a small probe gives low polarisation when free and higher when bound to something large.

Chain of KIX domain of p300/CBP (KIX–MLL interaction) (P45481 586-665 limits assumed): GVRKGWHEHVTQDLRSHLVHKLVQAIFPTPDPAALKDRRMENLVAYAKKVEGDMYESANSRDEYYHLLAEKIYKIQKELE

“Ac-SDIMDFVLKNTP-NH2 [MLL^847–858, Ac-SDIMDFVLKNTP-NH2]” gave an inhibition constant (Ki) greater than 1000 µM.
